# Measured values from ChEMBL document CHEMBL1129639, “Synthesis and cardiotonic activity of novel pyrimidine derivatives: crystallographic and quantum chemical studies” (J Med Chem, 1996).
# Columns and labels:
# Cavia porcellus [1] = species on record: Cavia porcellus; experiment: Effect on the contractile force of spontaneously beating atria from Reserpine-treated guinea pigs as percentage variation from the control at concentration of 3 x 10E-4 M; type: functional
# Summary of the method: (§1)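 Atria from reserpine-treated guinea pigs (reserpine 2 mg/kg ip, 48 and 24 h before death; only tyramine-unresponsive preparations used). Bath solution at 29 °C, gassed 95% O2/5% CO2, pH 7.5, resting tension […]. After 90 min equilibration, compound added cumulatively, 5 min per concentration. Isometric developed-tension amplitude or beating rate given as % variation from untreated control. Mean ± SEM, 6-10 assays.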
# Cavia porcellus [2] = species on record: Cavia porcellus; experiment: Compound was evaluated for its effect on the frequency rate of spontaneously beating atria from Reserpine-treated guinea pigs as percentage variation from the control at concentration of 3 x 10E-6 M; type: functional; summary of the method: as §1
# Cavia porcellus [3] = species on record: Cavia porcellus; experiment: Effect on the contractile force of spontaneously beating atria from Reserpine-treated guinea pigs as percentage variation from the control at concentration of 3 x 10E-6 M; type: functional; summary of the method: as §1
# Cavia porcellus [4] = species on record: Cavia porcellus; experiment: Effect on the contractile force of spontaneously beating atria from Reserpine-treated guinea pigs as percentage variation from the control at concentration of 10E-5 M; type: functional; summary of the method: as §1
# Cavia porcellus [5] = species on record: Cavia porcellus; experiment: Effect on the frequency rate of spontaneously beating atria from Reserpine-treated guinea pigs as percentage variation from the control at concentration of 10E-3 M; type: functional; summary of the method: as §1
# Cavia porcellus [6] = species on record: Cavia porcellus; experiment: Effect on the frequency rate of spontaneously beating atria from Reserpine-treated guinea pigs as percentage variation from the control at concentration of 10E-5 M; type: functional; summary of the method: as §1
# Cavia porcellus [7] = species on record: Cavia porcellus; experiment: Compound was evaluated for its effect on the frequency rate of spontaneously beating atria from Reserpine-treated guinea pigs as percentage variation from the control at concentration of 3 x 10E-4 M; type: functional; summary of the method: as §1
# Cavia porcellus [8] = species on record: Cavia porcellus; experiment: Effect on the contractile force of spontaneously beating atria from Reserpine-treated guinea pigs as percentage variation from the control at concentration of 3 x 10E-5 M; type: functional; summary of the method: as §1
# Cavia porcellus [9] = species on record: Cavia porcellus; experiment: Effect on the contractile force of spontaneously beating atria from Reserpine-treated guinea pigs as percentage variation from the control at concentration of 10E-3 M; type: functional; summary of the method: as §1
# Cavia porcellus [10] = species on record: Cavia porcellus; experiment: Effect on the contractile force of spontaneously beating atria from Reserpine-treated guinea pigs as percentage variation from the control at concentration of 10E-6 M; type: functional; summary of the method: as §1
# Cavia porcellus [11] = species on record: Cavia porcellus; experiment: Effect on the contractile force of spontaneously beating atria from Reserpine treated guinea pigs as percentage variation from the control at concentration of 10E-4 M; type: functional; summary of the method: as §1
# Cavia porcellus [12] = species on record: Cavia porcellus; experiment: Effect on the frequency rate of spontaneously beating atria from Reserpine-treated guinea pigs as percentage variation from the control at concentration of 10E-6 M; type: functional; summary of the method: as §1
# Cavia porcellus [13] = species on record: Cavia porcellus; experiment: Effect on the frequency rate of spontaneously beating atria from Reserpine-treated guinea pigs as percentage variation from the control at concentration of 10E-4 M; type: functional; summary of the method: as §1
# Cavia porcellus [14] = species on record: Cavia porcellus; experiment: Compound was evaluated for its effect on the frequency rate of spontaneously beating atria from Reserpine-treated guinea pigs as percentage variation from the control at concentration of 3 x 10E-5 M; type: functional; summary of the method: as §1
# Cavia porcellus [15] = species on record: Cavia porcellus; experiment: Inotropic effect in electrically driven left atrium from reserpine-treated guinea pigs at concentration of 3 x 10E-6 M; type: functional, Cardiac atrium
# Summary of the method: (§2)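 Electrically driven left atrium from reserpine-treated guinea pigs (tyramine-unresponsive), 29 °C, pH 7.5, resting tension […], 90 min equilibration. Compound dissolved in DMSO and added cumulatively, 5 min per step. Where used, adenosine deaminase was preincubated 20 min, and basal force was taken after ADA addition. Developed tension given as % change over control. Mean ± SEM of six assays.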
# Cavia porcellus [16] = species on record: Cavia porcellus; experiment: Inotropic effect in electrically driven left atrium from reserpine-treated guinea pigs at concentration of 3 x 10E-4 M; type: functional, Cardiac atrium; summary of the method: as §2
# Cavia porcellus [17] = species on record: Cavia porcellus; experiment: Inotropic effect in electrically driven left atrium from reserpine-treated guinea pigs at concentration of 3 x 10E-5 M; type: functional, Cardiac atrium; summary of the method: as §2
# Cavia porcellus [18] = species on record: Cavia porcellus; experiment: Inotropic effect in electrically driven left atrium from reserpine-treated guinea pigs at concentration of 10E-3 M; type: functional, Cardiac atrium; summary of the method: as §2
# Cavia porcellus [19] = species on record: Cavia porcellus; experiment: Inotropic effect in electrically driven left atrium from reserpine-treated guinea pigs at concentration of 10E-5 M; type: functional, Cardiac atrium; summary of the method: as §2
# Cavia porcellus [20] = species on record: Cavia porcellus; experiment: Inotropic effect in electrically driven left atrium from reserpine-treated guinea pigs at concentration of 10E-6 M; type: functional, Cardiac atrium; summary of the method: as §2
# Cavia porcellus [21] = species on record: Cavia porcellus; experiment: Inotropic effect in electrically driven left atrium from reserpine-treated guinea pigs at concentration of 10E-4 M; type: functional, Cardiac atrium; summary of the method: as §2
SMILES,Variation (Cavia porcellus [1]),Variation (Cavia porcellus [2]),Variation (Cavia porcellus [3]),Variation (Cavia porcellus [4]),Variation (Cavia porcellus [5]),Variation (Cavia porcellus [6]),Variation (Cavia porcellus [7]),Variation (Cavia porcellus [8]),Variation (Cavia porcellus [9]),Variation (Cavia porcellus [10]),Variation (Cavia porcellus [11]),Variation (Cavia porcellus [12]),Variation (Cavia porcellus [13]),Variation (Cavia porcellus [14]),other results
CN(C)c1nccc(Cc2ccccc2)n1,-46.99%,0%,10.71%,9.18%,-12.12%,3.03%,-9.09%,3.17%,-57.09%,6.43%,-32.51%,0%,-3.03%,3.03%,
CCOC(=O)c1cnc(N(C)C)nc1C(=O)OCC,-76.47%,0%,2.18%,0.54%,-100%,-4.76%,-55.55%,-5.33%,-100%,0%,-48.31%,0%,-40.77%,-7.41%,
CCCc1ccnc(N(C)C)n1,-73.58%,-5.29%,7.18%,3.15%,-52.63%,-26.31%,-52.63%,-10.63%,-91.86%,0%,-64.06%,0%,-52.63%,-31.58%,
Nc1cc(-c2ccncc2)c[nH]c1=O [INAMRINONE],19.03%,0%,0%,0.52%,9.87%,0%,7.2%,4.5%,23.12%,0%,10.22%,0%,6.25%,1.5%,
Cc1[nH]c(=O)c(C#N)cc1-c1ccncc1 [MILRINONE],45.62%,0%,0%,16.31%,37.2%,15.22%,42.85%,30.32%,31.09%,0%,37.77%,0%,34.16%,27.09%,Variation (Cavia porcellus [15]): 9.31%; Variation (Cavia porcellus [16]): 45.61%; Variation (Cavia porcellus [17]): 22.81%; Variation (Cavia porcellus [18]): 42.89%; Variation (Cavia porcellus [19]): 13.25%; Variation (Cavia porcellus [20]): 0%; Variation (Cavia porcellus [21]): 35.61%
